A selection: hits, their analogues and other compounds. The true share with any hit is near 3.2%.
UBC13 inh: blocks human UBC13 polyubiquitin chain formation. P61088. AID 485273. inhibition, % at 20 µM. TR-FRET. hit rate 0.47% among 330,000; in the data active = inhibition above about 45%, passing the limit was not always enough; inconclusive = no clear call, values can overlap the other calls
MEKK3 PB1 HTS: raises or lowers MEK5 binding to the human MEKK3 PB1 domain. bead-based flow cytometry, Alexa488-MEK5 binding to MEKK3; actives lie on both sides; 0 = blocked by unlabeled MEK5, 100 = vehicle. hit rate 1.4% among 290,000. Q99759. binding response (% of control), % at 10 µM;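 active = binding response more than 3 SD above or below the average of its plate-row segment, actives on both sides; inconclusive = wells at one plate position flagged as instrument error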;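 note: Alexa488 bead fluorescence after subtracting the streptavidin-only scavenger bead signal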
DSG3 Ab inh: human desmoglein-3 autoantibody binding inhibition; binding (percent of control), % at 10 µM; P32926; hit rate 0.48% among 310,000; DSG3-coupled beads, scFv-anti-DSG3-GFP binding, flow cytometry; hits give low values;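 active = binding more than 3 SD below its plate's average and above zero; inconclusive = below that plate limit but binding exactly zero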;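 note: hits lower antibody fragment binding to DSG3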
MEKK2 WT-MEK5: raises or lowers MEK5 binding to wildtype human MEKK2 PB1 domain. binding response (% of control), % at 10 µM. Q9Y2U5. bead flow cytometry, Alexa488-MEK5 binding to MEKK2 WT; actives lie on both sides. hit rate 1.1% among 290,000; in the data active = binding response below about 67% or above about 130%; inconclusive = no clear call, values can overlap the other calls; inactive = in between
Apaf1 inhib: human Apaf-1 inhibition | reconstituted apoptosome caspase-3 activity, DEVD-Rh110 fluorescence | inhibition, % at 20 µM | hit rate 0.71% among 330,000 | AID 489030; active = inhibition of at least 40% at 20 µM;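 note: plate controls were DMSO wells for no effect and DEVD-CHO caspase inhibitor wells for full effect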
Target sequence (O14727 whole entry, looked up): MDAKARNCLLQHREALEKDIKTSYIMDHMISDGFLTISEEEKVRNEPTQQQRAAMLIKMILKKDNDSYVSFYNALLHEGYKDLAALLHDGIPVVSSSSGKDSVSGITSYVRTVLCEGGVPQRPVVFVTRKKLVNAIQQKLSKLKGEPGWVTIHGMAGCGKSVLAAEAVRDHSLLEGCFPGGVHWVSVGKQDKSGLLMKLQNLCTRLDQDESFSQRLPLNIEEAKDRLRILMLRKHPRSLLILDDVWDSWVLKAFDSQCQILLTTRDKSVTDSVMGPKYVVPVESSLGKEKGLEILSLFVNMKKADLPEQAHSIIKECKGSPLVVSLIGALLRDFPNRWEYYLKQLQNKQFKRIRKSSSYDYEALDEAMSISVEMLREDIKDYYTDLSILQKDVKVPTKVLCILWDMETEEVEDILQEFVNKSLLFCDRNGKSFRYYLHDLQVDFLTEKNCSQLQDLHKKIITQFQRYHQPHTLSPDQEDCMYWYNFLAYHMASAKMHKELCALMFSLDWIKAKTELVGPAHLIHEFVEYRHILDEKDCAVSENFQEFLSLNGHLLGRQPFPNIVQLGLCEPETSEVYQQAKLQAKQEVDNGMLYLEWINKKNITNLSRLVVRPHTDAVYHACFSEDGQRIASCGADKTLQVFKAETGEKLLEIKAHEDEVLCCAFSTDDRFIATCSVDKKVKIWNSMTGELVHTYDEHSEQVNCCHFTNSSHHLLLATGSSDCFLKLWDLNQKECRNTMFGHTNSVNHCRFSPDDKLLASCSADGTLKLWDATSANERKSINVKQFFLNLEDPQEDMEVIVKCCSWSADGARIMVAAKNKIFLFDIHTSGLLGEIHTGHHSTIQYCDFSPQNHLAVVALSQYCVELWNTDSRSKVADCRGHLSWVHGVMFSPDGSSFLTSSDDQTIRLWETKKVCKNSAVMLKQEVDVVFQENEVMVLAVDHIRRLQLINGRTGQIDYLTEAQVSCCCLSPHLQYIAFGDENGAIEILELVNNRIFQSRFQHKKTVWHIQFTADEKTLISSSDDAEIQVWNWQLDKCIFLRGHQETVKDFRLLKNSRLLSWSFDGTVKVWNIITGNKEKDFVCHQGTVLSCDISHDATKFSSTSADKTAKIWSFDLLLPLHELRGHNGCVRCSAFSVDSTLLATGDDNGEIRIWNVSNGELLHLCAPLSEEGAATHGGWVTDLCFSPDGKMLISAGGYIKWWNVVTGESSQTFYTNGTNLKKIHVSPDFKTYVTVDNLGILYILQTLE
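Medium: Hepes buffer, pH 7.5 / System: biochemical Apaf-1 apoptosome reconstitution / Measured by: Rh110 fluorescence, excitation 480 nm, emission 540 nm / Times: compound with Apaf-1, dATP, procaspase-3 30 min, then 50 min reaction, room temperature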
MEKK2 mut-MEK5: signal of MEK5 binding to mutant human MEKK2 PB1 domain. hit rate 0.35% among 290,000. percent response, % at 10 µM. AID 1530. bead flow cytometry, Alexa488-MEK5 binding to MEKK2 mutant; in the data active = percent response above about 24%, passing the limit was not always enough
Numbers without * were called inactive; u = inconclusive; x = no result given; [ ] = dose if it differs, or a comment.

SMILES	UBC13 inh	MEKK3 PB1 HTS	DSG3 Ab inh	MEKK2 WT-MEK5	Apaf1 inhib	MEKK2 mut-MEK5
CCOc1ccccc1CNC(=O)C1CCCN(c2nc3ccccc3o2)C1 (stereo not drawn)	x	68.0*[inhibitor]	x	74.0	x	-14.0
O=C(Cn1cnc2c(nnn2Cc2ccc(Cl)cc2)c1=O)c1ccccc1	-2.5	107.0	61.7*	94.0	-1.7	15.0
O=C(CSc1nc2ccccc2n1CCc1ccccc1)c1ccc(O)c(O)c1	x	97.0	71.7*	93.0	x	-11.0
O=C(Cn1c(COc2ccccc2)nc2ccccc21)Nc1cccc(Cl)c1	-30.1	101.0	x	122.0	4.1	19.0
O=C(OCc1ccccc1F)c1cnc(Cl)c(Cl)c1	-1.4	0.0*[inhibitor]	103.2	-10.0*[inhibitor]	11.2	-26.0
C[C@H]1[C@H](C)CC[C@]2(C(=O)O)CC[C@]3(C)C(=CC[C@@H]4[C@@]5(C)C[C@@H](O)[C@H](O)C(C)(C)[C@@H]5CC[C@]43C)[C@H]12	-2.6	100.0	84.9*	97.0	-11.7	-3.0
O=C(COC(=O)C1COc2ccccc2O1)c1ccccc1 (stereo not drawn)	x	x	103.3	x	x	x
N#Cc1c(NCCN)nc(NCc2ccccc2)c2c1CCN(Cc1ccccc1)C2	x	104.0	94.3	169.0*	x	36.0*
Cn1c(=O)c2c(SCC(=O)N3CCCC3)nc(CC(C)(C)C)nc2n(C)c1=O	3.3	102.0	113.4	105.0	-0.6	5.0
CC1CCCCN1CCCNC(=O)C1CCN(c2nnc(-n3cccc3)s2)CC1 (stereo not drawn)	21.2	100.0	101.5	150.0*	21.9	22.0
CC/C(=N\NS(=O)(=O)c1ccc(C)cc1)c1ccco1	-3.2	106.0	102.7	106.0	5.7	6.0
Cc1ccc(NC(=O)CSCc2cc(=O)n3ccsc3n2)cc1	9.9	100.0	98.8	100.0	5.4	0.0
CCN(CC)CCN(C(=O)c1ccc2c(c1)OCCO2)c1nc2c(Cl)cccc2s1	11.8	108.0	113.2	132.0	20.5	21.0
O=C(Cn1ncc2c([nH]c3ccccc32)c1=O)N1CCCCC1	-4.7	99.0	106.0	99.0	2.0	-1.0
COc1ccc(C2=NOC(C(=O)Nc3cccc(O)c3)C2)cc1 (stereo not drawn)	8.8	102.0	82.1*	102.0	5.6	-1.0
CCC(CC)c1nnc(NC(=O)CCN2C(=O)c3ccccc3C2=O)s1	3.1	109.0	103.6	104.0	5.8	16.0
CCc1cc(Cn2nc(-c3ccccc3)cc2C(=O)NCc2cccc(Br)c2)on1	6.2	x	101.1	x	6.1	x
COc1ccc(C(=O)N2CCCC(C(=O)O)C2)c2ccccc12 (stereo not drawn)	-1.2	100.0	96.4	95.0	-8.0	-2.0
Cc1cc(NC(=O)CCCN2C(=O)c3cccc4cccc(c34)C2=O)no1	-9.6	99.0	91.6*	98.0	-2.9	2.0
CCN(C(=O)CSc1nnc2ccccn12)c1c(N)n(Cc2ccccc2)c(=O)[nH]c1=O	-7.5	121.0	97.2	107.0	6.6	1.0
Cc1ccccc1NC(=O)CCN1C(=O)c2ccccc2C1=O	-0.3	103.0	113.9	103.0	-8.9	2.0
CCOC(=O)c1c(NC(=S)NCc2ccccc2)sc2c1CCN(C(=O)OCC)C2	8.7	102.0	97.0	98.0	9.1	0.0
COc1cc(C2c3c(oc4ccccc4c3=O)C(=O)N2Cc2ccco2)ccc1O (stereo not drawn)	5.0	98.0	96.3	97.0	-1.9	2.0
CC(C)c1ccc(S(=O)(=O)/N=C2/C=CC(=O)c3ccccc32)cc1	-68.9	104.0	x	101.0	71.7*	3.0
COC(=O)c1cccc2c(C(=O)O)cc(-c3ccccc3)nc12	x	x	95.5	x	x	x
SMILES	UBC13 inh	MEKK3 PB1 HTS	DSG3 Ab inh	MEKK2 WT-MEK5	Apaf1 inhib	MEKK2 mut-MEK5
Cc1cccc(Cn2c(=O)c3c(nc4n3CCN4Cc3ccco3)n(C)c2=O)c1	0.9	2.0*[inhibitor]	93.5	2.0*[inhibitor]	7.6	-16.0
CCO/C=C1/C(=O)N(Cc2ccccc2)C(=O)c2ccccc21	-19.3	101.0	x	101.0	61.7*	0.0
Cc1ccc(N(CC(=O)N2CCN(Cc3ccccc3)CC2)S(C)(=O)=O)cc1C	2.7	99.0	103.6	96.0	4.4	-1.0
CCOc1cc(CNCCO)cc(Br)c1OCc1ccc(Cl)cc1	36.9	x	101.8	x	15.0	x
NS(=O)(=O)c1ccc(NC(=O)COC(=O)c2ccc(Cl)cc2[N+](=O)[O-])cc1	-8.1	100.0	98.5	99.0	-12.1	-1.0
CCCCN(C)CCCNC(=O)CN1N=C(c2ccc(Cl)cc2)CCC1=O	-0.7	97.0	75.2*	98.0	1.9	-2.0
CNc1nc(-c2ccc(S(=O)(=O)N3CCCCC3)cc2)cs1	-4.5	x	81.7*	x	16.7	x
CC(=O)Nc1ccc(NC(=O)CSc2nnc(-c3ccc4c(c3)OCO4)o2)cc1	-10.5	x	-14.9*	x	5.9	x
CC(=O)OC1=C(O)C(=O)c2ccccc2C1=O	-120.4	101.0	x	100.0	59.0*	1.0
CS(=O)(=O)c1ccc(NC(=O)C2CC(=O)N(c3ccc4c(c3)OCCO4)C2)cc1 (stereo not drawn)	4.2	x	101.1	x	6.8	x
CC(C)CNC(=O)c1ccccc1NC(=O)CN(c1ccccc1)S(=O)(=O)N(C)C	-2.2	97.0	53.6*	95.0	15.7	-2.0
COCCn1c(N)c(C(=O)NCc2cccs2)c2nc3ccccc3nc21	21.4	99.0	104.7	92.0	95.2*	-5.0
O=C(Nc1nnc(-c2ccncc2)o1)c1cccc(N2C(=O)CCC2=O)c1	-27.6	100.0	x	103.0	7.0	2.0
COc1ccc(N2CCN(S(=O)(=O)c3ccc(C(=O)NC4CCCC4)cc3)CC2)cc1	3.5	95.0	75.0*	99.0	2.3	-2.0
CN(Cc1ccccc1)CC(O)COc1ccc(CNCc2nccn2C)cc1 (stereo not drawn)	-0.1	99.0	112.9	114.0	2.4	8.0
Cc1ccc(CN2CCN(/N=C/C(Br)=C\c3ccccc3)CC2)cc1	-7.7	72.0	82.8*	82.0	6.1	-26.0
NC(=O)Cc1ccc(C(=O)c2ccc(F)cc2)s1	-0.4	117.0	74.6*	99.0	-5.1	-2.0
COc1ccc(C(=O)Nc2cc(C)c3c(=O)oc4ccccc4c3n2)cc1	5.9	110.0	-3.5*	111.0	-4.9	2.0
Fc1cccc(Cl)c1Cn1nnc2c(NCc3ccccn3)ncnc21	4.8	96.0	x	99.0	-2.0	2.0
CCc1ccc(OCC(=O)c2c(O)c3ccccc3oc2=O)cc1	-11.0	103.0	49.8*	100.0	2.9	-1.0
COc1ccc(CNC(=O)C[C@H]2C[C@H](C(=O)N(C(C)C)C(C)C)[C@@]3(C)c4[nH]c5ccc(Cl)cc5c4CCN3C2=O)cc1OC	x	x	96.8	x	28.8	x
CN1\C(=C/C=C/C=C/C=[N+](C)C)C(C)(C)c2ccccc21	x	89.0	66.2*	-3.0*	x	-23.0
Cc1cc(C)cc(NC(=O)CCC(=O)Nc2nnc(C(C)C)s2)c1	-5.8	97.0	106.7	96.0	2.7	-5.0
CCn1c(CC(=O)Nc2ccccc2Cl)nnc1SCC(=O)NC1CCCC1	-0.5	104.0	85.7*	108.0	1.4	4.0
